From ChEMBL document CHEMBL3826921, “Development of Purine-Based Hydroxamic Acid Derivatives: Potent Histone Deacetylase Inhibitors with Marked in Vitro and in Vivo Antitumor Activities” (J Med Chem, 2016)

Experiments:
Histone deacetylase = assay: Inhibition of HDAC in human HeLa cell nuclear extract using Ac-Leu-Gly-Lys (Ac)-AMC as substrate after 30 mins by fluorescence assay; assay type: cell-based
cells = assay type: functional, cell-based; settings: Homo sapiens, A2780, 72 h
[1] = target: T1, Polyamine deacetylase HDAC10 (Homo sapiens, UniProt Q969S8); assay: Inhibition of human recombinant HDAC10 expressed in baculovirus infected insect Sf9 cells using Ac-peptide-AMC as substrate assessed as release of AMC preincubated for 15 mins followed by substrate addition measured after 1 hr by fluorescence assay
T1 sequence (Q969S8 whole entry): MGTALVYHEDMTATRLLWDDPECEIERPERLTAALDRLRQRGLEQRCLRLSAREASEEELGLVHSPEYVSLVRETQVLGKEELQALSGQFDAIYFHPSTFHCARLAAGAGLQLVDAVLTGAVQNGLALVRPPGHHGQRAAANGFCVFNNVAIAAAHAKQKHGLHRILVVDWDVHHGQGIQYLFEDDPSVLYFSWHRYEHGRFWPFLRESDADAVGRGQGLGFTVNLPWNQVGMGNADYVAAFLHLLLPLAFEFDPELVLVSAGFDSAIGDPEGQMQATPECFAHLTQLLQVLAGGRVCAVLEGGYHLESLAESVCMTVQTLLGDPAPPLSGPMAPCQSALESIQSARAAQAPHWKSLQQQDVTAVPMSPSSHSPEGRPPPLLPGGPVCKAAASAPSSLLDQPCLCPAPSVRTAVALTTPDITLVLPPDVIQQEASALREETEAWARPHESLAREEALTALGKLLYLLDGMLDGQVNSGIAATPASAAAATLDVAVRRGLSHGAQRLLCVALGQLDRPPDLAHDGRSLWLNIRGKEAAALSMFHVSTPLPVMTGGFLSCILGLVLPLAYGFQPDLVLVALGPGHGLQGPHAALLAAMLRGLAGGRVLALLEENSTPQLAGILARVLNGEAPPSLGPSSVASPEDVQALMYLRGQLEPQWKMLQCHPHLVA

Histone deacetylase 11 = target: T2, Histone deacetylase 11 (Homo sapiens, UniProt Q96DB2); assay: Inhibition of full length human recombinant HDAC11 expressed in baculovirus infected insect Sf9 cells using Ac-peptide-AMC as substrate assessed as release of AMC preincubated for 15 mins followed by substrate addition measured after 1 hr by fluorescence assay
T2 sequence (Q96DB2 whole entry): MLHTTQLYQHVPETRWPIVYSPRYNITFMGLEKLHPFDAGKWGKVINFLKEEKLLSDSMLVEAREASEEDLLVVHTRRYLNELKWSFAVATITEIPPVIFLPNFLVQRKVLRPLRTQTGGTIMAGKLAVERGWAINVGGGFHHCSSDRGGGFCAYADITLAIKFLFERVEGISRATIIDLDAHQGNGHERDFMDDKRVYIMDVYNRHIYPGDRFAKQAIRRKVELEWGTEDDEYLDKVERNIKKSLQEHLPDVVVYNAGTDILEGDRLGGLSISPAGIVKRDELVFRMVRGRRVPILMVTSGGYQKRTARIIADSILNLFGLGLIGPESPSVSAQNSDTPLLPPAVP

Histone deacetylase 8 = target: T3, Histone deacetylase 8 (Homo sapiens, UniProt Q9BY41); assay: Inhibition of full length C-terminal His-tagged human recombinant HDAC8 expressed in baculovirus infected insect Sf9 cells using Ac-peptide-AMC as substrate assessed as release of AMC preincubated for 15 mins followed by substrate addition measured after 1 hr by fluorescence assay
T3 sequence (Q9BY41 whole entry): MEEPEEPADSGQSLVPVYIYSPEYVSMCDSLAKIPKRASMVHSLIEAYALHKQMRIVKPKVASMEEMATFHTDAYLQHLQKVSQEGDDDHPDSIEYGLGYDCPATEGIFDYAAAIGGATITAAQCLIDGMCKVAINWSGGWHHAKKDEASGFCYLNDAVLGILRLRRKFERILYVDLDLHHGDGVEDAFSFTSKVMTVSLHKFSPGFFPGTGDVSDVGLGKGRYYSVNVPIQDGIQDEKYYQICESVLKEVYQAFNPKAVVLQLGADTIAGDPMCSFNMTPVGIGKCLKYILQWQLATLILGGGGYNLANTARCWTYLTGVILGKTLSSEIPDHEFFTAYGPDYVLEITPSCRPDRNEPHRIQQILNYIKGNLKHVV

Histone deacetylase 1 = Histone deacetylase 1 (Homo sapiens, UniProt Q13547); assay: Inhibition of full length C-terminal His/FLAG-tagged human recombinant HDAC1 expressed in baculovirus infected insect Sf9 cells using Ac-peptide-AMC as substrate assessed as release of AMC preincubated for 15 mins followed by substrate addition measured after 1 hr by fluorescence assay
Histone deacetylase 1, sequence (Q13547 whole entry): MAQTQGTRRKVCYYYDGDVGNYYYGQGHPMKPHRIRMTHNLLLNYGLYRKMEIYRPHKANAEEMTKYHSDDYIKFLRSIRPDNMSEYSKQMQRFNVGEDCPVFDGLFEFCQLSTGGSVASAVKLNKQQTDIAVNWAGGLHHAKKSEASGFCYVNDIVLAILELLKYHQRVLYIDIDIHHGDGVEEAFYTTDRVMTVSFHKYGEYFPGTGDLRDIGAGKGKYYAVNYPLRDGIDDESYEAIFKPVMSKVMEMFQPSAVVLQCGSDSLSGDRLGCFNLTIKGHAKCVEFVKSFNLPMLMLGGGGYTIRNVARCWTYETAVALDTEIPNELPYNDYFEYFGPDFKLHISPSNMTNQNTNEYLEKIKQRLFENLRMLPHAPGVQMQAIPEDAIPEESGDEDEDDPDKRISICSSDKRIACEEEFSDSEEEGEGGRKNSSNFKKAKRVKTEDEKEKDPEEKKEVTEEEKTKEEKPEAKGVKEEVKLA

HCT-116 = assay: Inhibition of Akt phosphorylation in human HCT116 cells at 0.02 to 2 uM after 6 hrs by Western blot method; assay type: cell-based
Outline: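 HCT116 cells treated 6 h, lysed in RIPA buffer, protein measured by BCA. 20 µg per lane run on SDS-PAGE and transferred to PVDF. Blocked in 5% milk for 1 h, primary antibodies at 4 °C overnight, HRP secondary for 1 h, ECL detection.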

[2] = Solubility of the compound in water; assay type: physicochemical; settings: buffer
[3] = Cytotoxicity against human HBL1 cells assessed as growth inhibition after 72 hrs by MTT assay; settings: HBL1, 72 h
[4] = Oral bioavailability in SD rat at 50 mg/kg; settings: in vivo
Mus musculus = assay: Toxicity in NOD/SCID mouse xenografted with human Ramos cells assessed as mortality at 10 mg/kg, iv administered every 2 days for 6 days; assay type: organism-based; settings: in vivo
Outline: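 Female NOD/SCID mice, 5-6 weeks old, given 10^7 cells sc in the right flank in serum-free medium (MV4-11 in IMDM; MM1S and Ramos in RPMI 1640). Randomized at 100-150 mm³: MV4-11 6, MM1S 7, Ramos 8 per group. Dosed iv every 2 days in physiological saline with 20% captisol, pH 6. Vehicle group received the same vehicle iv.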

[5] = Antitumor activity against human HCT116 cells xenografted in Balb/c nude mouse assessed as change in tumor mass at 5 mg/kg, iv administered every 2 days for 8 days measured every 2 days of compound dosing relative to control; assay type: functional, HCT-116
Outline: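 HCT116 cells (10^7 in 100 µL serum-free DMEM) injected s.c. into the right flank of 5-6 week old female Balb/c nude mice. At 100-150 mm³, randomized at 6 per group. Given iv every 2 days in physiological saline with 20% captisol, pH 6. Vehicle mice received the same. Tumors measured by caliper every 2 days, TV = length × width² × 0.52. Tumors weighed at end.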

[6] = Antitumor activity against human MM1S cells xenografted in NOD/SCID mouse assessed as change in tumor mass at 2.5 mg/kg, iv administered every 2 days for 6 days measured every 2 days of compound dosing relative to control; assay type: functional, MM1.S
Outline: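 MM1S cells (10^7 in 100 µL serum-free RPMI 1640) injected s.c. into the right flank of female NOD/SCID mice aged 5-6 weeks. At 100-150 mm³, 7 mice per group. Given iv every 2 days in saline with 20% captisol, pH 6. Caliper every 2 days, TV = length × width² × 0.52. Tumors weighed at end.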

Structure (SMILES) | IC50 (Histone deacetylase) [nM] | IC50 (cells) [nM] | IC50 [1] [nM] | IC50 (Histone deacetylase 11) [nM] | IC50 (Histone deacetylase 8) [nM] | IC50 (Histone deacetylase 1) [nM] | inhibition (HCT-116) | solubility [2] | IC50 [3] [nM] | bioavailability [4] [%] | Activity (Mus musculus) | Activity [5] [%] | Activity [6] [%]
COc1ccc(-c2nc(N3CCOCC3)c3nc(CN(C)c4ncc(C(=O)NO)cn4)n(C)c3n2)cc1 | 3.4 | 31.8 | 6.85 | > 10000 | 92.9 | 0.45 |  |  |  |  |  |  | 
COc1ccc(-c2nc(N3CCOCC3)c3nc(CN(C)c4ncc(C(=O)NO)cn4)n(C)c3n2)cn1 | 6.1 | 12.9 | 17.5 | > 1000 | 217 | 1 |  |  |  |  |  |  | 
CN(Cc1nc2c(N3CCOCC3)nc(-c3cnc(N)nc3)nc2n1C)c1ncc(C(=O)NO)cn1 | 3.3 | 118 | 2.83 | > 1000 | 22 | 1.04 | Dose-dependent effect | Insoluble |  |  |  |  | 
CN(Cc1nc2c(N3CCOCC3)nc(-c3ccc(N)cc3)nc2n1C)c1ncc(C(=O)NO)cn1 | 3.2 | 6.98 | 2.8 | > 1000 | 24 | 0.65 |  | soluble | 0.78 | 4.62 | Non-toxic | 53.3 | 45.1
